Laboratory results reported in ChEMBL document CHEMBL1149149, “Design, synthesis, and biological activity of 1,3-disubstituted ureas as potent inhibitors of the soluble epoxide hydrolase of increased water solubility” (J Med Chem, 2004).
Values after ≈ are worked out from the molar mass of the structure shown.

Tests used:
[1] = biological target: T1, Bifunctional epoxide hydrolase 2 (Homo sapiens) (UniProt P34913); assay: Tested for 90 % inhibitory concentration against human soluble epoxide hydrolase (sEH)
T1 sequence (whole entry): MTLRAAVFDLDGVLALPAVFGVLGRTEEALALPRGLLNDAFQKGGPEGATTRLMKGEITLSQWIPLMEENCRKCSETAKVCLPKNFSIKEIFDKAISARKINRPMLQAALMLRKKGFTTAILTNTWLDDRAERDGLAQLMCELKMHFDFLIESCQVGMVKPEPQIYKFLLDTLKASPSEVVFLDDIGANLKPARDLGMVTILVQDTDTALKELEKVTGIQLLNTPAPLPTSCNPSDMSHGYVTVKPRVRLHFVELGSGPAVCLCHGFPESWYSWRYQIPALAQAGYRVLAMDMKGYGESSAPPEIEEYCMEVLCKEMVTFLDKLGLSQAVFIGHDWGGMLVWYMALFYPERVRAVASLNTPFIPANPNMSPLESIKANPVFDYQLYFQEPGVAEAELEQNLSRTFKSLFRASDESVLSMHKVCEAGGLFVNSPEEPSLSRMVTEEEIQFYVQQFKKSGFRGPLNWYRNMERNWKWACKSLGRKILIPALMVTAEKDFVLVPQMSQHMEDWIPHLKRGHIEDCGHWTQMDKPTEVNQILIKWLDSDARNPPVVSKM
Procedure, shortened: (§1)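 Recombinant sEH (human for line 1, mouse for line 2) expressed in baculovirus and affinity-purified to ≥97%. Enzyme was preincubated with inhibitor for 5 min at 30 °C in 0.1 M sodium phosphate, pH 7.4, with 0.1 mg/mL BSA. Racemic 4-nitrophenyl-trans-2,3-epoxy-3-phenylpropyl carbonate (40 µM) was then added, and 4-nitrophenolate was read at 405 nm for 1 min at 30 °C. Assays were run in triplicate.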

[2] = biological target: T2, Bifunctional epoxide hydrolase 2 (Mus musculus) (UniProt P34914); assay: Tested for 90 % inhibitory concentration against mouse soluble epoxide hydrolase (sEH); procedure, shortened: as §1
T2 sequence (whole entry): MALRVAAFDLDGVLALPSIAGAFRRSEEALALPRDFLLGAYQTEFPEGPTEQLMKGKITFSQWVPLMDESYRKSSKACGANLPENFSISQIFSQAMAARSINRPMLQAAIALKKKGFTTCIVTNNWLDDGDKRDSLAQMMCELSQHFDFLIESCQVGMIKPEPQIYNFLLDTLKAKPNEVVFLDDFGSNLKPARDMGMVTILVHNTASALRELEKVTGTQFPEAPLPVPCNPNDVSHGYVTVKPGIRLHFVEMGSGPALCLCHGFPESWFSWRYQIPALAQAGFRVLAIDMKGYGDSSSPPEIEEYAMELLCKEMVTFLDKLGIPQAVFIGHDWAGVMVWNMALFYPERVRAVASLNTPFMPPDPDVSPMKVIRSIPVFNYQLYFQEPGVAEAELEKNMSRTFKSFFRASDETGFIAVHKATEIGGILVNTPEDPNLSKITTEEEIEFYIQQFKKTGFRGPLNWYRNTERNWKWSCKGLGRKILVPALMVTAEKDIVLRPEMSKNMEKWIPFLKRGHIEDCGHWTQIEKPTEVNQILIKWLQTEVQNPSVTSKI

[3] = biological target: T3, Bifunctional epoxide hydrolase 2 (Mus musculus, UniProt P34914); assay: Tested for 50 % inhibitory concentration against mouse soluble epoxide hydrolase (sEH)
T3 sequence (P34914 whole entry): T2 sequence (whole entry)
Procedure, shortened: (§2)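 Recombinant sEH was expressed in baculovirus and affinity-purified to at least 97% purity. Enzyme was preincubated with inhibitor for 5 min at 30 °C in 0.1 M sodium phosphate, pH 7.4, with 0.1 mg/mL BSA. Racemic 4-nitrophenyl-trans-2,3-epoxy-3-phenylpropyl carbonate was the substrate (40 µM). 4-Nitrophenolate was read at 405 nm for 1 min. Run in triplicate; IC50 from regression of at least five points.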

[4] = biological target: T4, Bifunctional epoxide hydrolase 2 (Homo sapiens, UniProt P34913); assay: Tested for 50 % inhibitory concentration against human soluble epoxide hydrolase (sEH); procedure, shortened: as §2
T4 sequence (P34913 whole entry): T1 sequence (whole entry)

[5] = Solubility in sodium phosphate buffer (0.1 M, pH 7.4) at 25 degrees C was determined
[6] = Partition coefficient (logP); format: physicochemical; details: octanol/water
Procedure, shortened: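 Compound dissolved in buffer-saturated octanol, then mixed with octanol-saturated 0.1 M sodium phosphate buffer, pH 7.4. Shaken 24 h at 23 ± 1.5 °C and centrifuged 5 min at 200g. Each phase was quantified by LC-MS/MS, and log P was taken as log [octanol]/[water]. Triplicate analyses.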

| SMILES | IC90 [1] | IC90 [2] | IC50 [3] | IC50 [4] | also measured |
| --- | --- | --- | --- | --- | --- |
| CCOC(=O)CCOC(=O)CCCNC(=O)NC12CC3CC(CC(C3)C1)C2 | 9 µM | 0.63 µM | – | – | – |
| O=C(O)CNC(=O)NC1CCCCC1 | – | – | > 500 µM | > 500 µM | – |
| CC(C)=CCCC(C)CCOC(=O)CCCNC(=O)NC12CC3CC(CC(C3)C1)C2 (configuration not stated) | – | – | 0.05 µM | 0.11 µM | – |
| CCOC(=O)CCCCCCCOC(=O)CCCNC(=O)NC12CC3CC(CC(C3)C1)C2 | 0.72 µM | 0.16 µM | – | – | – |
| CCOC(=O)CCCCOC(=O)CCCNC(=O)NC12CC3CC(CC(C3)C1)C2 | 1.5 µM | 0.1 µM | – | – | – |
| CCCCCOC(=O)CCCNC(=O)NC12CC3CC(CC(C3)C1)C2 | – | – | – | – | solubility ([5]; sodium phosphate buffer): 1.69 µg/mL (≈ 4.82 µM) |
| CCCCCCCCCCNC(=O)NC12CC3CC(CC(C3)C1)C2 | – | – | – | – | logP [6]: 5.25; solubility ([5]; sodium phosphate buffer): 0.62 µg/mL (≈ 1.85 µM) |
| O=C(O)CCCNC(=O)NC12CC3CC(CC(C3)C1)C2 | – | – | 22 µM | 37 µM | logP [6]: 0.14; solubility ([5]; sodium phosphate buffer): 7.06 µg/mL (≈ 25.2 µM) |
| CCOC(=O)c1ccc(COC(=O)CCCNC(=O)NC23CC4CC(CC(C4)C2)C3)cc1 | – | – | 0.05 µM | 0.1 µM | – |
| O=C(NCCCO)NC1CCCCC1 | – | – | > 500 µM | > 500 µM | – |
| CCCCCCC(O)CCCNC(=O)Nc1cccc(Cl)c1 (configuration not stated) | – | – | 0.14 µM | 3.1 µM | – |
| CCCCCNC(=O)NCCNC(=O)Nc1cccc(Cl)c1 | – | – | – | > 100 µM | – |
| CCOC(=O)CCCOC(=O)CCCNC(=O)NC12CC3CC(CC(C3)C1)C2 | 5 µM | 0.16 µM | – | – | – |
| CCOC(=O)COC(=O)CCCNC(=O)NC12CC3CC(CC(C3)C1)C2 | 9 µM | 0.11 µM | – | – | – |
| CCCCCOC(=O)NCCNC(=O)Nc1cccc(Cl)c1 | – | – | – | > 100 µM | – |
| CCCCCCCCCCNC(=O)NC1CCCCC1 | – | – | – | – | logP [6]: 5.44; solubility ([5]; buffer): 0.44 µg/mL (≈ 1.56 µM) |
| COC(=O)CCCNC(=O)NC12CC3CC(CC(C3)C1)C2 | – | – | 0.1 µM | 1.6 µM | logP [6]: 0.18; solubility ([5]; sodium phosphate buffer): 1.6 µg/mL (≈ 5.43 µM) |
| CCOC(=O)/C=C/c1ccc(OC(=O)CCCNC(=O)NC23CC4CC(CC(C4)C2)C3)cc1 | – | – | 0.05 µM | 0.2 µM | – |
| CCOC(=O)CCCCCCCCCCOC(=O)CCCNC(=O)NC12CC3CC(CC(C3)C1)C2 | 1.2 µM | 0.35 µM | – | – | – |
| CCOC(=O)CCCCCCCCCCCOC(=O)CCCNC(=O)NC12CC3CC(CC(C3)C1)C2 | 1.8 µM | 0.63 µM | – | – | – |
| CCCCCCC(=O)NCCNC(=O)Nc1cccc(Cl)c1 | – | – | – | > 100 µM | – |
| O=C(NCCCCCO)NC1CCCCC1 | – | – | 90 µM | 253 µM | – |
| CCOC(=O)Cc1ccc(OC(=O)CCCNC(=O)NC23CC4CC(CC(C4)C2)C3)cc1 | – | – | 0.05 µM | 0.14 µM | – |
| CCCCCOC(=O)CCCNC(=O)NC1CCCCC1 | – | – | – | – | logP [6]: 0.82; solubility [5]: 1.51 µg/mL (≈ 5.06 µM) |
| COCCCNC(=O)NC1CCCCC1 | – | – | 0.33 µM | 6.2 µM | – |
| CCOC(=O)CCCCCCCCCOC(=O)CCCNC(=O)NC12CC3CC(CC(C3)C1)C2 | 0.68 µM | 0.26 µM | – | – | – |
